Reference: PMC5820113 (Neuropharmacology, 2017)
Where two headings read alike, the source gives them in different places.

Assays:
METH self-administration [1] = conditions: cited from earlier work
sigma-1 receptors = conditions: ref Cao et al, 2016, cited from earlier work; for sigma-1/DAT binding ratio: ratio of binding affinities, Hiranita et al, 2017
[2] = system: cocaine self-administration; conditions: cited from earlier work
METH self-administration [3] = assay: Intravenous METH self-administration, short access; format: in vivo, rat; conditions: for reduction of METH intake: ShA rats (Supplemental Figure S2)
Outline: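 Rats (225-275 g at start, reverse light cycle, free food/water) trained on i.v. METH, 10-15 sessions, then 10 FR1 sessions of 1 h (ShA) or 6 h (LgA) access. Test compound i.p. (vehicle up to 100 mg/kg), 30 min or 1 h pretreatment, then FR1 session; Latin-square, within-subjects. Mean ± SEM; ANOVA or paired t-test vs vehicle, Holm-Sidak.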

[4] = Phase I metabolic stability in rat liver microsomes; format: in vitro ADME
[5] = system: saccharin self-administration; assay: Saccharin self-administration; format: in vivo, rat; conditions: rats (Supplemental Figure S3)
locomotion [6] = assay: Locomotion during saccharin self-administration; format: in vivo, rat; conditions: rats (Supplemental Figure S3)
[7] = mouse, previously conducted; ref Supplemental Material; cited from earlier work
[8] = system: cocaine-induced locomotion; conditions: ref Zhang et al, 2017; cited from earlier work
[9] = system: cocaine-induced reinstatement; conditions: ref Zhang et al, 2017; cited from earlier work
brain stimulation reward = conditions: cited from earlier work
[10] = system: sucrose self-administration; conditions: rats; ref Zhang et al, 2017; cited from earlier work
locomotion [11] = conditions: cited from earlier work
[12] = Plasma and brain levels after single i.p. dose in rats; format: in vivo; conditions: rat
Outline: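 Rats given a single 10 mg/kg i.p. dose, freshly prepared in 10% DMSO and 10% Tween 80 diluted with sterile saline. At 30 and 120 min (n = 3 per time point), CO2 euthanasia. Heparinized cardiac-puncture blood was spun at once for plasma. Brain was dissected and flash-frozen at -80°C.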

[13] = target: dopamine transporter (DAT); conditions: read-out: Ki, DAT affinity; ref Cao et al, 2016; Zhang et al, 2017; cited from earlier work
[14] = ref Cao et al, 2016; cited from earlier work
[15] = rats, ref Hiranita et al, 2014, 2017
[16] = all doses tested i.p. (JJC8-088 3, 10, 30 mg/kg; JJC8-089 1, 3, 10, 30 mg/kg)
[17] = 10 mg/kg i.p., 30 min post-administration
[18] = 10 mg/kg i.p., 2 h (120 min) post-administration
[19] = 100 mg/kg i.p., 1 h pretreatment, vs vehicle
[20] = 10-30 mg/kg, ref Zhang et al (2017)

SMILES | sigma-1/DAT binding ratio (sigma-1 receptors) | METH intake, LgA rats entire 6 h session (METH self-administration [3]; 30 mg/kg i.p., vs vehicle) | reduction of METH intake (METH self-administration [3]) | half-life [4] | saccharin (sweetened water) self-administration [5] | locomotion (locomotion [6]) | brain level [12, 17] | brain level [12, 18] | Ki [13] | also measured
NC(=O)C[S+]([O-])C(c1ccccc1)c1ccccc1 (racemic) [(±)-modafinil] | – | – | – | – | – | – | – | – | – | METH self-administration (METH self-administration [1]; 300 mg/kg, very high dose, ref Reichel and See (2012)): significantly decreased
CCCCN1[C@@H]2CC[C@H]1CC(OC(c1ccc(F)cc1)c1ccc(F)cc1)C2 (stereo partly drawn) [JHW 007, reference compound] | 0.20-0.23 | – | – | – | – | – | – | – | – | METH self-administration (METH self-administration [1]; [15]): effectively block; cocaine self-administration [2, 15]: effectively block
Fc1ccc(C(SCCNCCCc2ccccc2)c2ccc(F)cc2)cc1 [JJC8-016, N-[2-([bis(4-fluorophenyl)methyl]thio)ethyl]-3-phenylpropan-1-amine] | – | significantly decreased | > 50% | 9 min | significantly reduced | without causing significant locomotor effects | – | – | – | METH intake, LgA rats first hour (METH self-administration [3]; 30 mg/kg i.p., vs vehicle): significantly decreased; METH intake, ShA rats 1 h session (METH self-administration [3]; 30 mg/kg i.p., vs vehicle): significantly decreased; reduction of self-administration (METH self-administration [3]; LgA rats, 1 h time point (Supplemental Figure S2)): > 50%; brain penetration [7]: good brain penetration; affinity for sigma-1 receptors (sigma-1 receptors): high affinities; cocaine self-administration ([2]; ref Zhang et al, 2017): effectively inhibited; cocaine-induced locomotion [8]: effectively inhibited; cocaine-induced reinstatement [9]: effectively inhibited; intracranial self-stimulation (brain stimulation reward; ref Zhang et al, 2017): without affecting; sucrose self-administration [10]: reduce; locomotor activity (locomotion [11]; ref Zhang et al, 2017): without affecting
[O-][S+](CCN1CCN(CC(O)Cc2ccccc2)CC1)C(c1ccc(F)cc1)c1ccc(F)cc1 (stereo not drawn) [JJC8-088, 1-[4-(2-[(bis[4-fluorophenyl]methyl)sulfinyl]ethyl)piperazin-1-yl]-3-phenylpropan-2-ol] | > 100 | – | – | 39 min | increased | increased | very little | nearly undetectable | 2.53 nM | METH intake, LgA rats entire 6 h session (METH self-administration [3]; all doses tested i.p. (3, 10, 30 mg/kg)): did not affect; METH intake, LgA rats first hour (METH self-administration [3]; [16]): did not significantly change; METH intake, ShA rats 1 h session (METH self-administration [3]; [16]): did not significantly change; levels in both brain and plasma ([12]; 10 mg/kg i.p., 30 min and 2 h): low levels; t1/2 in mouse liver microsomes [14]: 12.9 min; Ki (sigma-1 receptors; read-out: Ki, sigma1 receptors): 336 nM
CC(O)CN1CCN(CCSC(c2ccc(F)cc2)c2ccc(F)cc2)CC1 (stereo not drawn) [JJC8-089, 1-[4-(2-[(bis[4-fluorophenyl]methyl)thio]ethyl)piperazin-1-yl]propan-2-ol] | 0.24 | significantly decreased | > 50% | 14 min | significantly reduced | without causing significant locomotor effects | 7.6 ± 0.3 nmol/g | 3.6 ± 0.7 nmol/g | 16.7 nM | METH intake, LgA rats first hour (METH self-administration [3]; [16]): only observed a group effect; METH intake, ShA rats 1 h session (METH self-administration [3]; [16]): only observed a group effect; Kp ([12]; brain/plasma, ip, 10 mg/kg): 8 to 9; affinity for sigma-1 receptors (sigma-1 receptors): high affinities
CC(O)CN1CCN(CC[S+]([O-])C(c2ccc(F)cc2)c2ccc(F)cc2)CC1 (stereo not drawn) [JJC8-091, 1-[4-(2-[(bis[4-fluorophenyl]methyl)sulfinyl]ethyl)piperazin-1-yl]propan-2-ol] | – | significant reduction | – | 126 min | significantly reduced | without causing significant locomotor effects | 0.45 ± 0.18 nmol/g | 0.30 ± 0.015 nmol/g | 289 nM | METH intake, LgA rats entire 6 h session (METH self-administration [3]; 10 mg/kg i.p., vs vehicle): significant reduction; METH intake, LgA rats entire 6 h session (METH self-administration [3]; 56 mg/kg i.p., vs vehicle): significant reduction; METH intake, LgA rats first hour (METH self-administration [3]; 56 mg/kg i.p., vs vehicle): decreased; METH intake, ShA rats 1 h session (METH self-administration [3]; 56 mg/kg i.p., vs vehicle): decreased
NC(=O)C[S@@+]([O-])C(c1ccccc1)c1ccccc1 [R-MOD, [R]-2-[(diphenylmethyl)sulfinyl]acetamide, reference compound] | – | – | > 50% | 55 min | did not alter | did not alter | – | – | – | METH intake, LgA rats first hour (METH self-administration [3]; [19]): significantly decreased; METH intake, ShA rats 1 h session (METH self-administration [3]; [19]): significantly decreased; METH intake, LgA rats entire 6 h session (METH self-administration [3]; 100 mg/kg i.p., vs vehicle (p = 0.058)): nonsignificant; brain stimulation reward (brain stimulation reward; [20]): enhanced; locomotion (locomotion [11]; [20]): increased
